Test results reported in ChEMBL document CHEMBL1926521, “Arylcyanoacrylamides as inhibitors of the Dengue and West Nile virus proteases” (Bioorg Med Chem, 2011).
The source made the active and inactive calls. The rule behind the calls is not given here.

What was measured:
[1] = target: T1, Prothrombin (Homo sapiens, UniProt P00734); test: Inhibition of human thrombin using Boc-VPR-AMC as substrate compound preincubated for 15 mins before substrate addition measured up to 10 mins by spectrofluorimetry
[2] = Inhibition of Dengue virus NS2B-NS3 protease expressed in Escherichia coli BL21 lambda (DE3) using Abz-NleKRRS-3-(NO2)Y as substrate compound preincubated for 15 mins before substrate addition measured up to 15 mins by spectrofluorimetry
[3] = test system: Dengue virus; test: Inhibition of Dengue virus NS2B-NS3 protease expressed in Escherichia coli BL21 lambda (DE3) using Abz-NleKRRS-3-(NO2)Y as substrate at 50 uM preincubated for 15 mins before substrate addition measured up to 15 mins by spectrofluorimetry
How it was run: (§1)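 Single-concentration screen against His-tagged NS2B-NS3 protease (Ni²⁺-affinity purified from E. coli). Enzyme was 100 nM for Dengue or 150 nM for West Nile. Inhibitor at 50 µM was preincubated 15 min with enzyme, then internally quenched FRET substrate (final 50 µM) was added. Read at ex 320/em 405 nm for 15 min. Rate taken as RFU/s; % inhibition is the mean of triplicates.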

[4] = test system: West Nile virus; test: Inhibition of West Nile virus NS2B-NS3 protease expressed in Escherichia coli BL21 lambda (DE3) using Abz-GLKRGG-3-(NO2)Y as substrate at 50 uM preincubated for 15 mins before substrate addition measured up to 15 mins by spectrofluorimetry; how it was run: as §1
[5] = target: T1, Prothrombin; test: Inhibition of human thrombin using Boc-VPR-AMC as substrate at 25 uM preincubated for 15 mins before substrate addition measured up to 10 mins by spectrofluorimetry
[6] = Inhibition of West Nile virus NS2B-NS3 protease expressed in Escherichia coli BL21 lambda (DE3) using Abz-GLKRGG-3-(NO2)Y compound preincubated for 15 mins before substrate addition measured up to 15 mins by spectrofluorimetry
[7] = Selectivity ratio of Ki for human thrombin to Ki for West Nile virus NS2B-NS3 protease
[8] = Selectivity ratio of Ki for human thrombin to Ki for Dengue virus NS2B-NS3 protease
[9] = test system: Dengue virus; test: Binding affinity to Dengue virus NS2B-NS3 protease catalytic center assessed as quenching of Trp50 intrinsic fluorescence in presence of aprotinin
[10] = test system: Dengue virus; test: Binding affinity to Dengue virus NS2B-NS3 protease catalytic center assessed as quenching of Trp50 intrinsic fluorescence

inhibition [3] | inhibition [4] | inhibition [5] | Compound | further results
10.5% | 24% | 47% | N#C/C(=C\c1ccc(N2CCOCC2)o1)C(=O)NC1CC1 | Ki [1]: 23.4 µM; Ki [2]: 184 µM; Ki [6]: > 200 µM
51.7% | 55% | 24.4% | N#C/C(=C\c1ccc(O)cc1)C(N)=O | Ki [1]: 102 µM; Ratio Ki [7]: 2.3; Ratio Ki [8]: 2.8; Ki [2]: 35.7 µM; Ki [6]: 44.6 µM
28.2% | 46.3% | 14.4% | CC(C)c1ccc(/C=C(\C#N)C(=O)NCC2CCCO2)cc1 (stereo unspecified) | Activity [9]: inactive; Ki [1]: 165 µM; Ki [2]: 98.1 µM; Ki [6]: 101 µM; Activity [10]: Active
22.5% | 16% | 7.9% | N#C/C(=C\c1ccc(F)cc1)C(N)=O | 
38.7% | 46.5% | 13.3% | CN(C)c1ccc(/C=C(\C#N)C(=O)O)cc1 | 
inactive | inactive | inactive | N#CC(Cc1c[nH]c2ccccc12)C(N)=O (stereo unspecified) | 
7.6% | 16% | 6.9% | CCC/C(=C(\C#N)C(N)=O)c1ccccc1 | 
inactive | inactive | inactive | N#C/C(=C\c1cccnc1)C(N)=O | 
13.2% | 22.7% | inactive | C/C(=C(\C#N)C(N)=O)c1ccc(O)cc1 | 
14.7% | 10.7% | 8.5% | N#C/C(=C\c1ccc(Cl)cc1Cl)C(N)=O | 
18.2% | 22.2% | 17.9% | CC(C)c1ccc(/C=C(\C#N)C(=O)NC2CC2)cc1 | 
22% | 23.8% | 27.9% | N#C/C(=C\c1ccc(Cl)s1)C(N)=O | 
inactive | inactive | inactive | C/C(=C\c1ccccc1)CC(C#N)C(N)=O (stereo unspecified) | 
14% | 24.2% | 20% | N#C/C(=C\c1ccc(N2CCCCC2)cc1)C(N)=O | 
17.1% | 23.8% | 13.2% | N#C/C(=C\c1ccc(C(=O)O)cc1)C(N)=O | 
18.5% | 20.5% | 9.7% | N#C/C(=C\c1cccc(N2CCOCC2)c1)C(=O)NC1CC1 | 

inhibition [3] | inhibition [4] | inhibition [5] | Compound | further results
32.2% | 49.9% | 18% | N#C/C(=C\c1ccc(O)cc1)C(=O)N1CCOCC1 | 
22.1% | 21.7% | 8.7% | N#C/C(=C\c1ccc(CO)cc1)C(N)=O | 
34.9% | 28.8% | 18.4% | N#C/C(=C\c1ccc(O)c(O)c1)C(N)=O | 
inactive | 13.8% | 10.1% | CC(C)/C(=C(\C#N)C(N)=O)c1ccccc1 | 
19.7% | 23.4% | 16.7% | COc1ccc(/C=C(\C#N)C(N)=O)cc1 | 
25.3% | 21.3% | inactive | CN(C)c1ccc(/C=C(\C#N)C(=O)NCc2ccccn2)cc1 | 
35.1% | 46% | 21.6% | CN(C)c1ccc(/C=C(\C#N)C(N)=O)cc1 | 
23% | 31.7% | 23.3% | COc1ccc(/C=C(\C#N)C(=O)N[C@@H](CO)C(=O)NC2CC2)cc1 | 
30.2% | 34.6% | 20.5% | CC(=C\c1ccccc1)/C=C(\C#N)C(N)=O | 
23.7% | 33.4% | 16.4% | N#C/C(=C\c1c[nH]c2ccccc12)C(N)=O | 
9% | 37% | 6.7% | CN(C)c1ccc(/C=C/CC(C#N)C(=O)NC2CC2)cc1 (stereo unspecified) | 
inactive | inactive | 13.7% | CN(C)c1ccc(/C=C(\C#N)C(N)=S)cc1 | 
46.6% | 41.8% | 18.9% | N#C/C(=C\c1ccc(O)cc1)C(=O)NCc1ccccn1 | 
15% | 9.3% | 12.5% | N#C/C(=C\c1ccccc1)C(N)=O | 
9% | 18.4% | 9.7% | C/C(=C(\C#N)C(N)=O)c1ccccc1 | 
